The subject of assay [1] is SK-N-MC. Briefly: Antiproliferative activity against human SK-N-MC cells measured after 72 hrs at 37 degC by MTT assay. The format is functional, cell-based. The method in brief: (§1)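 Cells seeded and left to attach 24 h, then exposed to control medium or chelator for 72 h at 37 °C; proliferation read by MTT assay.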
On the technique in general: Tetrazolium dyes change colour on reduction, which living cells bring about.

Assay [2] has as its system SK-N-MC. The assay is described as follows: Inhibition of cellular iron uptake in human SK-N-MC cells assessed as iron uptake at 25 uM for 3 hrs at 37 degC relative to control. Also on record: scale not given: the % may be the effect or the level left. The assay is classed as functional. The method in brief:
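59Fe-transferrin (0.75 µM) given to cells 3 h at 37 °C with or without chelator (25 µM); washed four times on ice, internalized 59Fe measured and expressed as % of control. Mean ± SD of three experiments with three determinations each.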

Assay [3] has as its system MRC5. Briefly: Antiproliferative activity against human MRC5 cells measured after 72 hrs at 37 degC by MTT assay. The format is functional, cell-based. The note with it: MRC5, 72 h. The method in brief:
as §1

Assay [4] has as its system SK-N-MC. Briefly: Induction of cellular iron mobility in human SK-N-MC cells assessed as iron release at 25 uM for 3 hrs at 37 degC. The assay is classed as functional. A digest of the protocol:
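Cells prelabeled with 59Fe-transferrin (0.75 µM) 3 h at 37 °C, washed four times with ice-cold PBS, then given control medium or chelator (25 µM) 3 h at 37 °C; released 59Fe expressed as % of intracellular 59Fe. Mean ± SD, three experiments, triplicate determinations.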

pIC50: −log10 of the molar value.

What is called pIC50 is the IC50 on a negative log10 scale, so that one unit is a factor of ten. For `CC(=O)N(O)CCCCCNC(=O)CCC(=O)N(O)CCCCCNC(=O)CCC(=O)N(O)CCCCCN` [DEFEROXAMINE], the negative-log IC50 (pIC50) in assay [1] is 4.66. The Activity in assay [2] is recorded as 80%.

For the compound `Cc1cccc(/C(=N\NC(=S)N(C)C)c2ccccc2)n1`, the figures for the pIC50 in assay [1] and in assay [3] were 8.05 and 7.68, respectively. Moreover, the Activity in assay [4] amounted to 9%; in assay [2], 14%.

As to `CN(C)C(=S)NN=C(c1ccccn1)c1ccccn1`, the Activity in assay [2] stood at 5%.

Turning to `CNC(=S)N/N=C(/c1ccccc1)c1cccc(C)n1`, the values for the pIC50 in assay [1] and in assay [3] were 5.27 and below 5.20, respectively. In addition, the Activity in assay [4] came to 9%; in assay [2], 14%.

As to `CCNC(=S)N/N=C(/c1ccc(OC)c(OC)c1)c1cccc(C)n1`, the pIC50 in assay [1] and in assay [3] was below 5.20 throughout. In addition, the Activity was 21% in assay [4] and 14% in assay [2].

For `COc1ccc(/C(=N/NC(N)=S)c2cccc(C)n2)cc1OC`, the pIC50 in assay [1] and in assay [3] was below 5.20 throughout. The Activity in assay [4] is listed as 21%; in assay [2], 14%.

Consider `Cc1cccc(/C(=N\NC(N)=S)c2ccccc2)n1`, for which the pIC50 in assay [1] and in assay [3] was below 5.20 in each case. Also, the values for the Activity in assay [4] and in assay [2] were 9% and 14%, respectively.

On to `C=CCNC(=S)N/N=C(/c1ccc(OC)cc1)c1cccc(C)n1`, for which the pIC50 in assay [1] and in assay [3] was below 5.20 each time. Also, the Activity in assay [4] worked out at 15%; in assay [2], 14%.

For `C=CCNC(=S)N/N=C(/c1ccccc1)c1cccc(C)n1`, the pIC50 in assay [1] and in assay [3] was below 5.20 throughout. The Activity in assay [4] stood at 9%; in assay [2], 14%.

In the case of `COc1ccc(/C(=N/NC(=S)N(C)C)c2cccc(C)n2)cc1`, the negative-log IC50 (pIC50) in assay [1] was 5.66; in assay [3], below 5.20. Further, the values for the Activity in assay [4] and in assay [2] were 15% and 14%, respectively.

Consider `Cc1cccc(/C(=N\NC(=S)Nc2ccccc2)c2ccccc2)n1`, for which the pIC50 in assay [1] was 5.55; in assay [3], below 5.20. Besides, the Activity amounted to 9% in assay [4] and 58% in assay [2].

With `COc1ccc(/C(=N/NC(=S)Nc2ccccc2)c2cccc(C)n2)cc1OC`, the negative logarithm of the IC50 (pIC50) was 6.21 in assay [1] and 5.68 in assay [3]. Moreover, the Activity is given as 21% in assay [4] and 58% in assay [2].

Take `CCNC(=S)N/N=C(/c1ccccc1)c1cccc(C)n1`: the pIC50 is 6.06 in assay [1] and below 5.20 in assay [3]. The Activity in assay [4] is 9%; in assay [2], 14%.

As for `COc1ccc(/C(=N/NC(=S)Nc2ccccc2)c2cccc(C)n2)cc1`, the pIC50 in assay [1] is 5.76; in assay [3], 5.42. Also, the Activity in assay [4] is recorded as 15%; in assay [2], 58%.

Consider `CCNC(=S)N/N=C(/c1ccc(OC)cc1)c1cccc(C)n1`, for which the pIC50 in assay [1] and in assay [3] was below 5.20 in each case. Also, the Activity in assay [4] is given as 15%; in assay [2] it was 14%.

For `COc1ccc(/C(=N/NC(=S)N(C)C)c2cccc(C)n2)cc1OC`, the values for the pIC50 in assay [1] and in assay [3] were 5.61 and below 5.20, respectively. Besides, the values for the Activity in assay [4] and in assay [2] were 41% and 14%, respectively.

Consider `CNC(=S)N/N=C(/c1ccc(OC)c(OC)c1)c1cccc(C)n1`, for which the pIC50 in assay [1] and in assay [3] was below 5.20 each time. Moreover, the Activity in assay [4] is listed as 21%; in assay [2], 14%.

In the case of `CNC(=S)N/N=C(/c1ccc(OC)cc1)c1cccc(C)n1`, the pIC50 in assay [1] and in assay [3] was below 5.20 each time. The results for the Activity in assay [4] and in assay [2] were 42% and 22%, respectively.

For the compound `C=CCNC(=S)N/N=C(/c1ccc(OC)c(OC)c1)c1cccc(C)n1`, the pIC50 in assay [1] and in assay [3] was below 5.20 in each case. Further, the Activity was 21% in assay [4] and 14% in assay [2].

In the case of `COc1ccc(/C(=N/NC(N)=S)c2cccc(C)n2)cc1`, the pIC50 in assay [1] and in assay [3] was below 5.20 throughout. In addition, the results for the Activity in assay [4] and in assay [2] were 15% and 14%, respectively.
